Bioassay records (PubChem)
Kir21 block: inhibitors of mouse Kir2.1 inward-rectifier potassium channel; HEK293-Kir2.1, FluxOR thallium flux fluorescence; stronger effect = lower value; B-score at 10 µM; actives 0.85% (n = 310,000);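 active = fluorescence ratio B-score at or below minus 3 SD of library scores, with starting-brightness B-score within 2 SD, cut at about -4.2 in these data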;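 note: channel flux triggered by added potassium and thallium sulfate stimulus; B-score of peak minus minimum fluorescence over baseline after thallium stimulus; more negative B-score means stronger Kir2.1 block with less thallium influx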
KCNK9 block: blocks the human KCNK9 two-pore domain potassium channel; Q9NPC2; HEK293 KCNK9, FluxOR thallium flux fluorescence; stronger effect = lower value; B-score at 10 µM; actives 1.2% (n = 310,000);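 active = ratio B-score over 3 SD below the library mean, with starting fluorescence within 5 SD of its mean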;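 note: negative B-score means less thallium flux so channel inhibition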
KCNQ1 block: human KCNQ1 channel inhibition; B-score at 10 µM; actives 1.3% (n = 310,000); AID 2642; CHO-K1 KCNQ1, FluxOR thallium flux fluorescence; stronger effect = higher value; P51787;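 active = compounds whose thallium flux B-score, printed positive for inhibition, exceeds three library SD while starting fluorescence stays within three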;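 note: channel opened by potassium depolarization with thallium stimulus after 20 min compound exposure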
hERG rescue: hERG (human) protection from proarrhythmic block | Q12809 | AID 1511 | actives 0.51% (n = 310,000) | CHO-hERG, FluxOR thallium flux, dofetilide IC70 present | activation (rescue from dofetilide block), less the hit threshold, % at 10 µM;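 active = activation above the mean of controls blocked by dofetilide plus 5 SD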;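 note: thallium influx through hERG after potassium depolarization seen as dye fluorescence rise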
KCNQ1 pot: potentiators or activators of human KCNQ1 potassium channel; CHO-K1 KCNQ1, thallium flux FluxOR fluorescence; stronger effect = higher value; B-score at 10 µM; actives 0.35% (n = 310,000);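 active = fluorescence ratio B-score, a plate-corrected score, at least three library SD, with initial intensity B-score within 5 SD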
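assay system = KCNQ1-transfected CHO-K1 cells | medium = assay buffer with matched DMSO | probe or stimulus = depolarizing K+/Tl+ stimulus, K2SO4 and Tl2SO4 each 12.5 mM in 5x stock | dosing = single dose | incubation = dye 90 min, compound 20 min, room temperature | detection = kinetic FluxOR fluorescence, 10 s baseline plus 110 s post-stimulus | evaluation = ratio B score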
KCNK3 block: human KCNK3 channel inhibition, primary screen. O14649. CHO-KCNK3 thallium flux, FluxOR fluorescence; stronger effect = lower value. B-score at 10 µM. actives 0.84% (n = 340,000). AID 602410;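 active = B-score under library mean minus 4 SD, starting fluorescence ratio at most library mean plus 5 SD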;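 note: more negative B-score means stronger inhibition of thallium flux through KCNK3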
Target sequence (O14649 whole entry, looked up): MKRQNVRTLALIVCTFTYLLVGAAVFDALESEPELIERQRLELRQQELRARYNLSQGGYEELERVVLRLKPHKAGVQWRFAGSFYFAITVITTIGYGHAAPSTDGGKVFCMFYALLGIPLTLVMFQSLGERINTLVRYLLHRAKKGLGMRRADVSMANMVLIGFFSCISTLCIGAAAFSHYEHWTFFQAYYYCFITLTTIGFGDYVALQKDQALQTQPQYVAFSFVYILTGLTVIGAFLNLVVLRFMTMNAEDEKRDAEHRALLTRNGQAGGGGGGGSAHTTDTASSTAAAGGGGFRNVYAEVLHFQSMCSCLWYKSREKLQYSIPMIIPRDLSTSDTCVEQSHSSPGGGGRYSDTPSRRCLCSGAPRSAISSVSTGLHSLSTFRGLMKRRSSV
Hits are given with their value; n = inactive; x = no result given; ! = a repeat was not active. Compounds with a hit are over-represented: about 3.7% of the library has one in this group of screens.

SMILES | Kir21 block | KCNK9 block | KCNQ1 block | hERG rescue | KCNQ1 pot | KCNK3 block
COc1ccc(N2C(=O)/C(=C/c3ccc(N(C)C)o3)C(=O)NC2=S)cc1 | n | n | n | n | n | n
O=S(=O)(c1ccc(F)cc1)N1CCCCC1c1cccnc1 (centres undefined) | -4.9 | n | n | n | n | n
CCN(CC)c1ccc(N=Cc2c(O)n(Cc3ccccc3)c(=O)[nH]c2=O)cc1 | n | -7.3! | 7! | n | n | n
CC1CN1P1(=O)OCC(C)([N+](=O)[O-])CO1 (centres undefined) | x | x | x | x | x | n
CCCCCc1cc(O)c2c3c(c(=O)oc2c1)CN(C)CC3 | n | n | n | n | n | n
Cc1cccn2c(=O)c3c(nc12)N1CCC(Cc2ccccc2)CC1C1(C3)C(=O)N(C)C(=O)N(C)C1=O (centres undefined) | n | -6.6 | n | n | n | n
O=c1[nH]c(=S)n(CCC2=CCCCC2)c(O)c1C=NC1CCN(Cc2ccccc2)CC1 | n | n | 7 | n | n | n
CCCCn1c(=O)c(C(=O)Nc2cnccn2)c(O)c2ccccc21 | n | n | 9 | n | n | n
CCN(CC)c1ccc(/C=C2\C(=O)NC(=S)N(C)C2=O)o1 | n | n | 7 | n | n | n
Oc1ccc(-[n+]2c(-c3ccccc3)cc(-c3ccccc3)cc2-c2ccccc2)cc1 | -10 | -7.3 | 10 | n | n | n
CCN(CC)c1ccc(/C=C2\C(=O)NC(=S)N(c3ccc(OC)cc3OC)C2=O)o1 | n | n | 6 | n | n | n
O=C(O)C1C2CCC(O2)C1C(=O)Nc1cccc(Br)c1 (centres undefined) | n | n | n | n | n | n
[N-]=[N+]=NCCN1CCC(O)CCC1=O (centres undefined) | n | n | n | n | n | n
O=c1[nH]c(=S)[nH]c(O)c1N=Nc1ccc(S(=O)(=O)N2CCc3ccccc32)cc1 | n | n | n | 13 | n | n
CCCCCn1c(=O)c(C(=O)Nc2ncccc2C)c(O)c2ccccc21 | n | n | n | n | n | n
COc1ccc(CNCCc2ccccc2F)c(OC)c1C | -5.5 | n | n | n | n | n
COC(=O)C1=C(c2ccc(S(C)(=O)=O)cc2)C[C@@H]2CC[C@H]1N2C(=O)N1CCC(O)CC1 | n | n | n | n | n | n
CCN(CC)c1ccc(N=Cc2c(O)n(-c3ccccc3)c(=O)[nH]c2=O)cc1 | n | n | n | n | n | n
O=[N+]([O-])c1ccc(-[n+]2c(-c3ccccc3)cc(-c3ccccc3)cc2-c2ccccc2)cc1 | n | n | n | n | n | n
CC1([N+](=O)[O-])COP(=O)(Nc2cccc(F)c2)OC1 (centres undefined) | x | x | x | x | x | n
O=S(=O)(c1ccc(Cl)cc1)N1CCCCC1c1cccnc1 (centres undefined) | -9 | n | n | n | n | n
Cn1cccc1CNCCc1ccccc1 | n | n | n | 6.4 | n | x
COC(=O)C1=C(c2ccc(C(C)=O)cc2)C[C@@H]2CC[C@H]1N2C(=O)NCc1ccc2c(c1)OCO2 | x | x | x | x | x | n
O=[N+]([O-])c1ccc(N2CCNCC2)cc1NCc1ccco1 | -4.4 | n | n | n | n | n
CN1CCN(/N=C/c2c(O)n(CCC3=CCCCC3)c(=S)[nH]c2=O)CC1 | n | n | n | n | n | n
SMILES | Kir21 block | KCNK9 block | KCNQ1 block | hERG rescue | KCNQ1 pot | KCNK3 block
Nc1cc(Cl)c2nonc2c1[N+](=O)[O-] | x | x | x | x | x | n
COc1ccc2c(c1)C(c1ccc(N(CCCl)CCCl)cc1)=NCC2 | x | x | x | x | x | -8.7
O=S(=O)(c1ccc(F)cc1)N1CCCC1c1cccnc1 (centres undefined) | n | n | n | n | n | n
COc1ccc(Cn2c(O)c(/C=N/NC(=O)c3ccccc3)c(=O)[nH]c2=O)cc1 | n | n | 7 | n | n | n
Clc1ccc(C(c2ccccc2)c2ncc[nH]2)cc1 (centres undefined) | n | n | n | n | n | n
COc1ccc(-[n+]2c(-c3ccccc3)cc(-c3ccccc3)cc2-c2ccccc2)cc1 | -7.5 | -8.8 | 6 | n | n | x
COc1ccc(CCNCc2cccn2C)cc1 | n | n | n | n | n | n
Cc1ccc(S(=O)(=O)N2CCN(C(=O)COC(=O)Cc3ccccc3)CC2)c(C)c1 | n | n | n | n | n | n
